The subject of assay [1] is Bacillus subtilis. Description: Antibacterial activity against Bacillus subtilis NBRC 3134 after 18 hrs by broth microdilution method. In kind it is functional. The settings on record: NBRC 3134, 18 h. The procedure, abridged: (§1)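 Broth microdilution run to CLSI standard methods. MIC taken as the lowest concentration inhibiting growth. Ampicillin and chloramphenicol served as positive controls. Compounds were tested up to 128 µg/mL.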
Background: Broth dilution looks for growth in wells or tubes with falling amounts of substance.

Assay [2] concerns HL-60. Description: Cytotoxicity against human HL60 cells assessed as reduction in cell viability incubated for 48 hrs by WST8 dye based assay. The assay is classed as functional. The settings on record: HL-60, 48 h. An outline of the steps:
(§2)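 Suspension leukemia lines (HL-60 promyelocytic, Jurkat T-ALL) exposed to a range of concentrations for 48 h. Viability read by WST-8. IC50 is the concentration giving 50% loss of viability, mean ± SD of triplicates. SN-38 served as positive control.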
For orientation: Tetrazolium dyes change colour on reduction, which living cells bring about.

The test system of assay [3] is Bacillus subtilis. Description: Bactericidal activity against Bacillus subtilis NBRC 3134 incubated for 18 hrs followed by inoculums transfer to MHA plate and further incubated for 24 hrs. In kind it is functional. The procedure, abridged:
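MBC determined per CLSI methods following broth microdilution MIC testing. Ampicillin and chloramphenicol served as positive controls.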

For the next assay, the system named is HCT-116. Description: Cytotoxicity against human HCT116 cells assessed as reduction in cell viability incubated for 48 hrs by WST8 dye based assay. To be noted: HCT-116, 48 h. The assay is classed as functional. An outline of the steps: (§3)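 Adherent human cancer lines (A549 lung, HCT116 colon, HeLa cervix, TE8 esophageal squamous) exposed to a range of concentrations for 48 h. Viability read by WST-8. IC50 taken as 50% inhibition of viability, mean ± SD of triplicate experiments. SN-38 served as positive control. Tested up to 100 μM.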

A further assay relates to A549. Description: Cytotoxicity against human A549 cells assessed as reduction in cell viability incubated for 48 hrs by WST8 dye based assay. In kind it is functional. The settings on record: A549, 48 h. An outline of the steps: as §3
The test system of the next assay is MRC5. Description: Cytotoxicity against human MRC5 cells assessed as reduction in cell viability incubated for 48 hrs by WST8 dye based assay. To be noted: MRC5, 48 h. The procedure, abridged: (§4)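 Adherent non-cancer cells (HEK293, Ad5-transformed embryonic kidney; MRC-5, normal diploid fibroblast) treated with graded concentrations for 48 h. WST-8 viability read-out. IC50 reported as mean ± SD of triplicate experiments. SN-38 served as positive control. Tested up to 50 μM.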

For another assay, the system named is HEK293. Description: Cytotoxicity against human HEK293 cells assessed as reduction in cell viability incubated for 48 hrs by WST8 dye based assay. The settings on record: HEK293, 48 h. An outline of the steps: as §4
The next assay concerns TE-8. Description: Cytotoxicity against human TE8 cells assessed as reduction in cell viability incubated for 48 hrs by WST8 dye based assay. The assay is classed as functional. To be noted: TE-8, 48 h. The procedure, abridged: as §3
A further assay deals with HeLa. Description: Cytotoxicity against human HeLa cells assessed as reduction in cell viability incubated for 48 hrs by WST8 dye based assay. In kind it is functional. An outline of the steps:
as §3

Another assay concerns Escherichia coli. Description: Antibacterial activity against Escherichia coli NBRC 3301 after 17 hrs by broth microdilution method. In kind it is functional. To be noted: NBRC 3301, 17 h. The procedure, abridged:
as §1

For a further assay, the system named is Jurkat. Description: Cytotoxicity against human Jurkat cells assessed as reduction in cell viability incubated for 48 hrs by WST8 dye based assay. The assay is classed as functional. An outline of the steps: as §2
In assay [4] the test system is HL-60. Description: Induction of DNA fragmentation in human HL60 cells at 0.5 to 5 uM after 6 hrs by […] staining-based agarose gel electrophoresis. The assay is classed as functional, cell-based.
The test system of assay [5] is HL-60. Description: Induction of cell death in human HL60 cells assessed as reduction in cell viability at 2 uM incubated for 6 hrs after pre-treatment with caspase inhibitor Z-Asp-CH2-DCB for 1 hr by WST8 dye based assay. The assay is classed as functional.

≈ marks a conversion by molar mass, not a printed value. Calls of active or inactive are those of the source.

Broadly, the MIC is the smallest concentration in the dilution series that meets the test's criterion for growth inhibition. A higher MIC goes with weaker potency. The term IC50 denotes the concentration that gives 50% inhibition. Broadly, the MBC is the lowest tested concentration that kills the bacteria rather than only halting them. A lower MBC goes with greater bactericidal potency. `CC1=CC(=O)[C@]2(O[C@@H]2C(=O)CC(C)C)C(=O)N1`: in the assay with Bacillus subtilis [1], the MIC amounted to 8 µg/mL (≈ 33.7 µM). The IC50 with HL-60 [2] was determined as 1.7 µM. Moreover, the MBC in the assay with Bacillus subtilis [3] is 8 µg/mL (≈ 33.7 µM).

In the assay on Bacillus subtilis [1], `CC1=CC(=O)[C@@]2(O[C@H]2C(=O)CC(C)C)C(=O)N1` registered an MIC of 8 µg/mL (≈ 33.7 µM). For the same molecule, the IC50 in the assay with HL-60 [2] stood at 1.6 µM. The molecule also came in with an MBC against Bacillus subtilis [3] of 8 µg/mL (≈ 33.7 µM).

In the case of `CC(C)CC(=O)[C@@H]1O[C@@]12C(=O)C=C(Cc1ccccc1)NC2=O` (racemic), the IC50 is above 100 µM with HCT-116; above 100 µM with A549; above 50 µM in the assay on MRC5; above 50 µM in the assay on HEK293; above 100 µM with TE-8; 37.3 µM with HL-60 [2]. The half-inhibitory concentration (IC50) was above 100 µM in the assay with HeLa and above 50 µM in the assay on Jurkat. The MIC with Bacillus subtilis [1] is 128 µg/mL (≈ 408 µM); in the assay with Escherichia coli, above 128 µg/mL. Moreover, the MBC in the assay on Bacillus subtilis [3] came to 128 µg/mL (≈ 408 µM).

In the case of `CC(C)C[C@]1(O)NC(=O)[C@]2(OC(Cc3ccccc3)=CC2=O)[C@H]1O` (racemic), the IC50 with HCT-116 was above 100 µM; in the assay with A549, above 100 µM; in the assay with MRC5, above 50 µM; in the assay on HEK293, above 50 µM; in the assay with TE-8, above 100 µM; in the assay with HL-60 [2], 28 µM. In addition, the figures for the IC50 with HeLa and in the assay on Jurkat were above 100 µM and above 50 µM, respectively. The MIC against Bacillus subtilis [1] and against Escherichia coli was above 128 µg/mL each time. The minimum bactericidal concentration (MBC) against Bacillus subtilis [3] is above 128 µg/mL.

As to `CC1=CC(=O)[C@]2(O1)C(=O)N[C@@](O)(CC(C)C)[C@@H]2O` (racemic), the IC50 in the assay on HCT-116 was above 100 µM; with A549, above 100 µM; with MRC5, above 50 µM; in the assay with HEK293, above 50 µM; with TE-8, above 100 µM; in the assay with HL-60 [2] it was above 50 µM. Further, the 50% inhibitory concentration (IC50) was above 100 µM in the assay on HeLa and above 50 µM in the assay on Jurkat. Also, the minimum inhibitory concentration (MIC) against Bacillus subtilis [1] and in the assay on Escherichia coli was above 128 µg/mL throughout. This molecule also showed an MBC in the assay on Bacillus subtilis [3] above 128 µg/mL.

Take `CC(C)CC(=O)C1Oc2cc(Cc3ccccc3)[nH]c(=O)c2O1` (racemic): the IC50 is above 100 µM with HCT-116; above 100 µM with A549; above 50 µM in the assay on MRC5; above 50 µM with HEK293; above 100 µM with TE-8; above 50 µM in the assay on HL-60 [2]. Also, the IC50 was above 100 µM in the assay on HeLa and above 50 µM with Jurkat. Further, the minimum inhibitory concentration (MIC) against Bacillus subtilis [1] and against Escherichia coli was above 128 µg/mL throughout. For the same molecule, in the assay on Bacillus subtilis [3], the MBC was above 128 µg/mL.

Take `CC(C)C[C@@]12NC(=O)[C@]3(O)C(=O)C[C@@](C)(O[C@@H]31)O2` (racemic): the IC50 is above 100 µM with HCT-116; above 100 µM in the assay with A549; above 50 µM in the assay on MRC5; above 50 µM in the assay on HEK293; above 100 µM with TE-8; 37.7 µM with HL-60 [2]. Moreover, the IC50 is above 100 µM in the assay on HeLa and above 50 µM with Jurkat. Besides, the MIC in the assay with Bacillus subtilis [1] and against Escherichia coli was above 128 µg/mL each time. The same molecule yielded an MBC with Bacillus subtilis [3] above 128 µg/mL.

For `Cc1cc2c(c(=O)[nH]1)OC(C(=O)CC(C)C)O2` (racemic), the IC50 in the assay with HCT-116 is above 100 µM; in the assay with A549 it was above 100 µM; with MRC5, above 50 µM; with HEK293, above 50 µM; in the assay with TE-8, above 100 µM; in the assay with HL-60 [2], 19.9 µM. The IC50 with HeLa was above 100 µM; with Jurkat, above 50 µM. For the same molecule, the MIC in the assay with Bacillus subtilis [1] and with Escherichia coli was above 128 µg/mL each time. The molecule also had an MBC against Bacillus subtilis [3] above 128 µg/mL.

With `CC1=CC(=O)C2(OC2C(=O)CC(C)C)C(=O)N1` (racemic), the 50% inhibitory concentration (IC50) with HCT-116 amounted to 30.4 µM; with A549, 32.1 µM; in the assay with MRC5, 33.2 µM; with HEK293 it was 35.9 µM; in the assay on TE-8, 21.6 µM; in the assay with HL-60 [2], 1.8 µM. Further, the IC50 in the assay with HeLa came to 40.5 µM; in the assay on Jurkat it was 8 µM. Moreover, the figures for the MIC in the assay on Bacillus subtilis [1] and against Escherichia coli were 8 µg/mL (≈ 33.7 µM) and above 128 µg/mL, respectively. For the same molecule, in the assay on HL-60 [4], the outcome was inactive. In the assay on Bacillus subtilis [3], this molecule had an MBC of 8 µg/mL (≈ 33.7 µM). In the assay on HL-60 [5], the outcome was Active.

As for `CCc1c2c(nc3ccc(O)cc13)-c1cc3c(c(=O)n1C2)COC(=O)[C@]3(O)CC` [7-ETHYL-10-HYDROXYCAMPTOTHECIN], the IC50 was below 1 µM in the assay with HCT-116; 6.6 µM with A549; 15.3 µM with MRC5; below 1 µM in the assay on HEK293; below 1 µM in the assay with TE-8; 2.4 µM in the assay with HL-60 [2]. In addition, the results for the IC50 with HeLa and in the assay on Jurkat were 13.1 µM and below 1 µM, respectively.

On to `CC1(C)S[C@@H]2[C@H](NC(=O)[C@H](N)c3ccccc3)C(=O)N2[C@H]1C(=O)O` [AMPICILLIN], for which the MIC was below 0.5 µg/mL against Bacillus subtilis [1] and 4 µg/mL (≈ 11.4 µM) against Escherichia coli. In addition, the MBC against Bacillus subtilis [3] was below 0.5 µg/mL.

In turn, `O=C(N[C@H](CO)[C@H](O)c1ccc([N+](=O)[O-])cc1)C(Cl)Cl` [CHLORAMPHENICOL] gave an MIC in the assay on Bacillus subtilis [1] of 4 µg/mL (≈ 12.4 µM). In the assay on Bacillus subtilis [3], this molecule yielded an MBC of 64 µg/mL (≈ 198 µM).

(Values after ChEMBL document CHEMBL4390685, “Synthesis, antibacterial and cytotoxic evaluation of flavipucine and its derivatives” (Bioorg Med Chem Lett, 2019).)
